Reference: ChEMBL document CHEMBL1138856, “Synthesis and anti-human immunodeficiency virus activity of 4'-branched (+/-)-4'-thiostavudines” (J Med Chem, 2006)

Experiments:
[1] = tested on: Human immunodeficiency virus 1; experiment: Antiviral activity against HIV1 3B in MT4 cells by MTT assay; assay type: functional, organism-based
[2] = Cytotoxicity against MT4 cells MTT assay; assay type: cell-based; conditions: human
Summary of the method: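 Mock-infected MT-4 cells were cultured with various compound concentrations in parallel with the antiviral assay (4 days, 37 °C). Viability was read by MTT. The value is the concentration reducing viability by 50%.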

[3] = Human immunodeficiency virus 1, 3B, MT4

SMILES	EC50 ([1]; mt4) [µM]	CC50 [2] [µM]	EC50 [1, 3] [µM]
C#C[C@@]1(CO)C=C[C@H](n2cc(C)c(=O)[nH]c2=O)S1 (racemic)	0.74		
Cc1cn([C@H]2C=CC(CO)(CO)S2)c(=O)[nH]c1=O (racemic)		> 100	> 100
COC(=O)[C@@]1(CO)C=C[C@H](n2cc(C)c(=O)[nH]c2=O)S1 (racemic)		> 100	> 100
Cc1cn([C@H]2C=C[C@@](C#N)(CO)S2)c(=O)[nH]c1=O (racemic)		> 100	7.6
Cc1cn([C@H]2C=C[C@](CO)(C(N)=O)S2)c(=O)[nH]c1=O (racemic)		> 100	> 100
C=C[C@@]1(CO)C=C[C@H](n2cc(C)c(=O)[nH]c2=O)S1 (racemic)		> 100	> 100
C#C[C@@]1(CO)C=C[C@H](n2cc(C)c(=O)[nH]c2=O)S1 (stereo in doubt; (+)-29)	> 20	> 100	
C#C[C@@]1(CO)C=C[C@H](n2cc(C)c(=O)[nH]c2=O)S1 (stereo in doubt; (-)-29)	0.37		
C#C[C@@]1(CO)C=C[C@H](n2cc(C)c(=O)[nH]c2=O)O1 [CENSAVUDINE]		> 100	0.06
Cc1cn([C@H]2C=C[C@@H](CO)O2)c(=O)[nH]c1=O [STAVUDINE]		> 100	0.51
